The source of these data is ChEMBL document CHEMBL4513216, “Probing the Open Global Health Chemical Diversity Library for Multistage-Active Starting Points for Next-Generation Antimalarials” (ACS Infect Dis, 2020).

A short description of the series: Toxicity liver stage against HepG2, at 10uM. Type of series: cell-based. Details: test concentration 10 uM, cell line HepG2-A16-CD81EGFP. Conditions: human, HepG2-A16-CD81EGFP cells; read-out: INHIBITION
The gist of the method:
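Uninfected HepG2-A16-CD81EGFP cells, 3 × 10^3 per well, 1536-well, plated on prespotted compound at 10 μM final, parasite-free screening media added to match infected plates; puromycin 10 μM positive, DMSO 0.5% negative; run in parallel with 48 h PbLuc assay at 37 °C, 5% CO2; viability by CellTiter-Glo luminescence, normalized to controls.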
As for `CN1CCOC(CNCc2coc(-c3ccccc3Cl)n2)C1` (configuration not stated), the cytotoxicity at 10 µM was -14.1%.

As to `Cc1cc(C)c(CNC(=O)NCC2COc3ccccc3C2)c(=O)[nH]1` (configuration not stated), the cytotoxicity at 10 µM was 8.51%.

Take `Cc1cc(F)ccc1NC(=O)Cn1cc(C(=O)O)ccc1=O`: the cytotoxicity at 10 µM is -0.555%.

With `CCN1CCCC(CNC(=O)CCc2ccc(OC)c(F)c2)C1` (configuration not stated), the cytotoxicity at 10 µM was -3.42%.

For `CC(C)(C)OC(=O)N1CCCC[C@H]1C(=O)NCc1nccs1`, the cytotoxicity at 10 µM is -9.39%.

For the molecule `CC(=O)Nc1nc(C(=O)N2CCCC(n3cncn3)C2)cs1` (configuration not stated), the cytotoxicity at 10 µM is -2.02%.

For the molecule `O=C(NC1CCCN(Cc2c(F)cccc2F)C1)c1cc[nH]n1` (configuration not stated), the cytotoxicity at 10 µM was 5.72%.

Turning to `Cc1noc(C2CCCCN2C(=O)NCc2ccco2)n1` (configuration not stated), the cytotoxicity at 10 µM turned out to be 0.986%.

Regarding `Cc1cccc(NC(=O)CN(C)C(=O)c2scnc2C)n1`, the cytotoxicity at 10 µM is -3.79%.

As for `OCCN1CCN(CC2(O)CCCCC2)CC1`, the cytotoxicity at 10 µM turned out to be 3.66%.

In the case of `Cc1nccn1-c1ccc(C(C)NCc2ncc[nH]2)cc1` (configuration not stated), the cytotoxicity at 10 µM was 1.91%.

For `CC(C)(C)CCN1CCC(c2nnc(Cn3cccn3)n2C2CC2)CC1`, the cytotoxicity at 10 µM was found to be 8.19%.

Regarding `Cc1ccc(C(=O)N2CCC3(CCN(Cc4ccccn4)C3=O)C2)cn1` (configuration not stated), the cytotoxicity at 10 µM was -145%.

As to `CCN(Cc1csc(C)n1)c1cccc(CO)c1`, the cytotoxicity at 10 µM was -6.55%.

As for `CCOCCOC(C)C(=O)NCc1ccc(N2CCCCC2)cc1` (configuration not stated), the cytotoxicity at 10 µM amounted to 11.6%.

For the molecule `CCC(O)CN1CCN(C(=O)Cc2cc(Cl)ccc2OC)CC1` (configuration not stated), the cytotoxicity at 10 µM was -10.4%.

`O=C(CN1CCS(=O)(=O)CC1)Nc1ccc(N2CCCC2)nc1`: the cytotoxicity at 10 µM was 10.3%.

With `O=C(CCn1cccn1)NCC(c1cccs1)N1CCCC1` (configuration not stated), the cytotoxicity at 10 µM turned out to be 7.02%.

As for `CN(C)C(=O)N1CCC2(CC(=O)N(c3ccc4c(c3)OCO4)C2)C1` (configuration not stated), the cytotoxicity at 10 µM came out at 8.04%.

`CNC(=O)[C@@]12CCO[C@@H]1CCN(Cc1scnc1C)C2`: the cytotoxicity at 10 µM turned out to be 6.12%.

Consider `O=C(Cc1ccsc1)N1CCc2ncc(Cn3cccn3)n2CC1`, for which the cytotoxicity at 10 µM was -81.5%.

For the molecule `CC(C(N)=O)S(=O)(=O)Cc1cc(Cl)c2c(c1)OCO2` (configuration not stated), the cytotoxicity at 10 µM was -14.2%.

With `COc1cc(C2CC(=O)NCc3nc4sccn4c32)cc(OC)c1O` (configuration not stated), the cytotoxicity at 10 µM is -0.966%.

As to `CCC(=O)N1CCN(C(=O)c2cn3ccsc3n2)[C@H]2CS(=O)(=O)C[C@H]21`, the cytotoxicity at 10 µM was found to be 4.95%.

Take `CCCc1nc2c(c(C)c(C)n2Cc2ccccn2)c(N)c1CC`: the cytotoxicity at 10 µM came out at 23.3%.

In the case of `Cc1ccc(-c2nnc(CN3CCCC(O)(CO)CC3)o2)n1C` (configuration not stated), the cytotoxicity at 10 µM was -2.4%.

For the molecule `CCCNC(=O)c1cc2c([nH]c1=O)CC(c1cccs1)CC2=O` (configuration not stated), the cytotoxicity at 10 µM was 50.9%.

For the molecule `O=C(c1csc(-c2ncccn2)n1)N1CCN2CCCCC2C1` (configuration not stated), the cytotoxicity at 10 µM was found to be 4.55%.

As for `CN(C)C(CNC(=O)CCNC(=O)OCC(F)(F)F)c1ccsc1` (configuration not stated), the cytotoxicity at 10 µM was -45.2%.

Take `COCCNc1cc(-c2ccccc2C(N)=O)c2cc[nH]c2n1`: the cytotoxicity at 10 µM was -2.32%.

As for `CNCCNc1ccc(-c2nc(-c3cccc(OC)c3OC)no2)cn1`, the cytotoxicity at 10 µM was -2.4%.

Consider `COc1cc(C)cc(-c2nc3c([nH]2)CCNC3)c1OC`, for which the cytotoxicity at 10 µM was 4.46%.

As to `Cc1cc(CN(C)C(=O)NC(C)c2nncn2C)no1` (configuration not stated), the cytotoxicity at 10 µM stood at 8.79%.

Turning to `O=C(O)c1ccc(S(=O)(=O)Nc2cnn(CC(F)(F)F)c2)cc1`, the cytotoxicity at 10 µM is -7.52%.

In the case of `Cn1cccc1-c1cc(C(=O)NCCc2nnc(N)s2)[nH]n1`, the cytotoxicity at 10 µM is -7.22%.

Consider `COc1cccn(Cc2nnc(-c3cccc(F)c3)o2)c1=O`, for which the cytotoxicity at 10 µM was found to be 2%.

Turning to `COc1cccc(CNCc2ccc(F)c(Cl)c2)c1O`, the cytotoxicity at 10 µM was -13.7%.

For `Cc1ccc(NS(=O)(=O)c2cc(C(=O)O)oc2C)c(Br)c1`, the cytotoxicity at 10 µM came out at 1.83%.

With `COc1ccc2c(c1)OCC(Cc1ccc(N(C)C)nc1)C2` (configuration not stated), the cytotoxicity at 10 µM was 2.77%.

Turning to `N#Cc1cc(NC(=O)C2CC=CC2)ccc1N1CCC(O)CC1`, the cytotoxicity at 10 µM was -9.29%.

Turning to `CN1C(=O)CCCC12CCCN(Cc1cccs1)C2` (configuration not stated), the cytotoxicity at 10 µM was -0.302%.

Take `Cc1ncsc1CN1C[C@@H](OCc2ccccn2)[C@H]2OCCC[C@H]21`: the cytotoxicity at 10 µM is -141%.

As to `CCc1nc(N2CCOCC2)ncc1C(=O)NC(c1cccs1)C(C)C` (configuration not stated), the cytotoxicity at 10 µM is 12.3%.

As to `Cc1cc(C)c(CNc2ncnc3ccccc23)c(=O)[nH]1`, the cytotoxicity at 10 µM is 17.6%.

Turning to `CCNC(=O)[C@@H]1C[C@H](N)CN1Cc1ccc(-c2ccccc2C#N)o1`, the cytotoxicity at 10 µM is -38.2%.

Consider `O=C(NCCN1C(=O)CCC1=O)c1nc2ccccc2c(=O)[nH]1`, for which the cytotoxicity at 10 µM was -8.99%.

As to `COc1cc(C)sc1C(=O)NCCC(=O)N(C)Cc1ccccc1`, the cytotoxicity at 10 µM is -8.78%.

Regarding `CN(C)C(=O)C1OC2(CCN(c3ncc(F)cn3)CC2)c2ccccc21` (configuration not stated), the cytotoxicity at 10 µM was found to be 6.27%.

Turning to `CCCc1nc(CN2CCCC2c2cnn(C)c2)cs1` (configuration not stated), the cytotoxicity at 10 µM stood at 0.441%.

As to `CCCn1nnc(NCc2ccc(-c3ccc(Br)cc3)o2)n1`, the cytotoxicity at 10 µM was -4.11%.

With `O=C(c1ncoc1C1CCCO1)N1CCC2(CCCCC2)CC1` (configuration not stated), the cytotoxicity at 10 µM is -7%.

As for `Cc1cccc(CS(=O)(=O)NCc2nn(C)c3c2COCC3)c1`, the cytotoxicity at 10 µM is -3.02%.

Turning to `Cc1cc(C)n(CC2CCCN2Cc2cscn2)n1` (configuration not stated), the cytotoxicity at 10 µM is -7.65%.

With `C=C(C)COc1ccc(C(CC(=O)OC)c2oc(C)cc(=O)c2O)cc1` (configuration not stated), the cytotoxicity at 10 µM is -9.24%.

`OCCN(Cc1ccccc1)Cc1ccsc1`: the cytotoxicity at 10 µM is 4.7%.

As to `Cc1noc(CN(CCc2cccs2)Cc2cccc(C#N)c2)n1`, the cytotoxicity at 10 µM worked out at 2.27%.

Consider `CCc1ccc2ncn(Cc3ncc[nH]3)c(=O)c2c1`, for which the cytotoxicity at 10 µM turned out to be 11.1%.

On to `CN1CCN(C(=O)c2ccc(=O)n(C)c2)c2ccccc21`, for which the cytotoxicity at 10 µM is -11.5%.

Consider `Cc1cccc(CN2C(=O)CCC23CCN(C(=O)NC(C)C)CC3)n1`, for which the cytotoxicity at 10 µM came to 5%.

As to `NS(=O)(=O)CCCNC(=O)C1(c2cccc(Cl)c2)CC1`, the cytotoxicity at 10 µM is -4.02%.

As for `COc1ccccc1OC1CN(C(=O)C2CNCC(=O)N2)C1` (configuration not stated), the cytotoxicity at 10 µM is 5.46%.

Regarding `Cc1noc(C)c1CN1CCc2ncnc(-c3ccoc3)c2CC1`, the cytotoxicity at 10 µM was -92%.

Turning to `CC(=O)NCc1noc2c1CN(CCN1CCCC1)CC2`, the cytotoxicity at 10 µM is -5.46%.

Turning to `COCCN(Cc1cnn(C)c1)CC1CCOC1` (configuration not stated), the cytotoxicity at 10 µM is -8.52%.

Take `CN(Cc1cccnc1)C1CC2(CCN(C(=O)c3cscn3)CC2)C1`: the cytotoxicity at 10 µM turned out to be 1.02%.

In the case of `CC(=O)N1CC[C@H](c2nc3cc(F)ccc3o2)C1`, the cytotoxicity at 10 µM stood at 0.835%.

As to `CC(CCn1cccn1)NCc1n[nH]c2c1CCCCC2` (configuration not stated), the cytotoxicity at 10 µM was -3.98%.

As to `COc1ncc(CN2CC[C@@](C)(O)[C@H](Oc3cccc(F)c3)C2)cn1`, the cytotoxicity at 10 µM came out at 1.68%.

Take `CN1CC(=O)N(C2CCNCC2)Cc2c(NC3CCC3)ncnc21`: the cytotoxicity at 10 µM was found to be 3.9%.

With `Cc1nc(N2CCN(c3ccccc3)CC2)c2c(n1)c(C)nn2C`, the cytotoxicity at 10 µM is 7.8%.

Take `COCCn1cc2c(n1)C(CNCc1ccco1)OCC2` (configuration not stated): the cytotoxicity at 10 µM was -11.9%.

For the molecule `Cn1cc(NC(=O)N2CCC(c3ccccc3)CC2)ccc1=O`, the cytotoxicity at 10 µM is -9.42%.

As to `O=S(=O)(NC1=NCN(CCc2cccs2)CN1)c1ccc(F)cc1`, the cytotoxicity at 10 µM is -1.01%.

`N#Cc1ccccc1CN1C[C@H]2CC[C@@H](C1)N(CC1CC1)C2=O`: the cytotoxicity at 10 µM is -11.4%.

Take `COCC(=O)N1CCC2(CC1)CN(S(C)(=O)=O)Cc1ccccc1O2`: the cytotoxicity at 10 µM was determined as 7.3%.

As to `Cc1nc(CN2CCCC(N(C)CCc3cccs3)C2)no1` (configuration not stated), the cytotoxicity at 10 µM was -21.8%.

On to `CCOc1ccccc1N(C)Cc1nccn1C`, for which the cytotoxicity at 10 µM was -3.83%.

Turning to `COc1ccc(-c2ccc(C(=O)NS(C)(=O)=O)c(F)c2)cc1`, the cytotoxicity at 10 µM amounted to 5.7%.

In the case of `CC(C)CN1CCC(NC(=O)c2ccc(F)cc2Cl)CC1`, the cytotoxicity at 10 µM was -17.1%.

On to `CCN(CC)S(=O)(=O)N(C)Cc1ccc2c(c1)OCCO2`, for which the cytotoxicity at 10 µM is -7.85%.

Regarding `COC(=O)N1C[C@@H]2CC[C@H]1CN(Cc1cscn1)C2`, the cytotoxicity at 10 µM was -9.25%.

Take `OC1(Cn2ccc3ncccc32)CCN(Cc2cccs2)CC1`: the cytotoxicity at 10 µM was -9.65%.

As for `N#Cc1cccnc1OC1CCN(C(=O)c2cc(C3CC3)on2)CC1`, the cytotoxicity at 10 µM was found to be 0.253%.

In the case of `Cc1ccc(NC(=O)C(C)n2ccc(C(F)(F)F)n2)nc1` (configuration not stated), the cytotoxicity at 10 µM was 9.6%.

On to `CC(C)Cc1nc(CN2CCC(N3CCN(C)C3=O)CC2)no1`, for which the cytotoxicity at 10 µM was found to be 14%.

Turning to `Cc1ccc(S(=O)(=O)NCCNC(=O)c2ccoc2)cc1C`, the cytotoxicity at 10 µM was -3.26%.

As for `CCN1CCN(C(=O)c2cccc(CN3CCOCC3)c2)CC1`, the cytotoxicity at 10 µM was found to be 7.12%.

For `CC(C)CN1C(=O)CC[C@H]2CN(Cc3ncc[nH]3)CC[C@H]21`, the cytotoxicity at 10 µM was -3.25%.

With `CCN(C)C(=O)c1ccc2c(c1)C(c1nc[nH]n1)CN2S(C)(=O)=O` (configuration not stated), the cytotoxicity at 10 µM was -137%.

Take `CCc1ccc(NC(=O)C2CCN(C(=O)COC)CC2)cc1`: the cytotoxicity at 10 µM was 0.929%.

As to `CCN(Cc1c(F)cccc1Cl)c1cc(C2CCNCC2)nc(C)n1`, the cytotoxicity at 10 µM turned out to be 5.16%.

Take `Cc1nc(CN(Cc2ccccc2)C2CCS(=O)(=O)C2)oc1C` (configuration not stated): the cytotoxicity at 10 µM was -8.13%.

For the molecule `CCN1C[C@H]2[C@@H](C1)N(C(=O)Cc1ccsc1)CC[C@H]2OC`, the cytotoxicity at 10 µM is 6.8%.

For `CCc1nc(C)c([C@H]2CN(C)C[C@@H]2C(=O)Nc2ccc(OC)cc2)[nH]1`, the cytotoxicity at 10 µM is -6.66%.

With `Cc1cc(C2CCCN(CC(=O)Nc3nc4c(s3)CCC4)C2)n[nH]1` (configuration not stated), the cytotoxicity at 10 µM is -44.2%.

As to `CN(Cc1ccsc1)C(=O)CN1CCCC(Cn2cncn2)C1` (configuration not stated), the cytotoxicity at 10 µM is -11.3%.

Take `O=S(=O)(c1cccs1)N1CCCn2cnc(CN3CCCC3)c2C1`: the cytotoxicity at 10 µM was found to be 1.14%.
